# Compound activity deposited in PubChem BioAssay by Johns Hopkins Ion Channel Center.
# TRPC6 inh: mouse TRPC6 channel inhibitors, primary screen, cell-based, HEK293, membrane potential dye; ACh-evoked depolarization; active compounds read low; B-score at 10 µM; 310,000 compounds, 1.1% hits; AID 2553, 2010;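 active means B-score under library mean minus 3 SD, initial fluorescence not abnormally high, positive integrated signal ratio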;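 further: B-score derived from integrated fluorescence ratio over the kinetic read; more negative B-score means stronger inhibition of depolarization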
# TRPC4 inh: inhibitors of mouse TRPC4 channel, primary screen, Fluo4 calcium, HEK293 TRPC4beta/mu-opioid cells | B-score at 10 µM | DAMGO-evoked Fluo4 calcium flux; active compounds read low | AID 2247, 2010 | Short transient receptor potential channel 4 (Mus musculus), Q9QUQ5 | 300,000 compounds, 0.39% hits;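 active means B-score over 3 SD under the library average, no early fluorescence shift, positive overall ratio signal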
#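 material = TRPC4beta/mu-opioid receptor HEK293 cell line | probe or stimulus = sequential submaximal and maximal DAMGO stimulation | compound dosing = one concentration per compound | measured by = Fluo4 Ca2+ flux fluorescence | evaluation = integrated fluorescence ratio relative to baseline, converted to per-well B score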
# TRPC4 potent: positive allosteric modulators of TRPC4, primary screen, cell-based, mouse TRPC4beta, HEK293 mu-opioid, Fluo-4 calcium; AID 2227, 2009; B-score at 10 µM; 310,000 compounds, 0.42% hits; DAMGO EC20, Fluo-4 Ca2+ flux; active compounds read high; Short transient receptor potential channel 4 (Mus musculus), Q9QUQ5;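 active means B-score of calcium response area above 5 SD of library B-scores, with initial fluorescence ratio within 5 SD of library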;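 further: B-score of integrated fluorescence ratio over time as area under calcium response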
# TRPC4 agonist: activators of mouse TRPC4 channel, primary screen, Fluo4 calcium, HEK293 TRPC4beta/mu-opioid cells; Short transient receptor potential channel 4 (Mus musculus), Q9QUQ5; Fluo4 calcium fluorescence; active compounds read high; B-score at 10 µM; 310,000 compounds, 0.49% hits; AID 2237, 2010;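 active means B-score above 5 SD of library B-scores, and initial fluorescence ratio not above library mean plus 5 SD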;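 further: positive B-score marks a calcium rise read as TRPC4 activation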
#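 Assay system: HEK293 stable line with TRPC4beta plus mu-opioid receptor. Times: dye 45 min RT, read 110 s. Measured by: kinetic Fluo4 calcium fluorescence. Measure: B score of integrated ratio. Controls: assay buffer as low control, maximal DAMGO as high control.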
# TRPC6 activator: mouse TRPC6 channel activators, primary screen, cell-based, HEK293, membrane potential dye | Short transient receptor potential channel 6 (Mus musculus), Q61143 | B-score at 10 µM | AID 2550, 2010 | HEK293-TRPC6 membrane potential dye fluorescence; active compounds read high | 310,000 compounds, 0.13% hits;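 active means B-score of the integrated fluorescence ratio above library mean plus 3 SD, and starting fluorescence ratio within library mean plus 5 SD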;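 further: higher score means more depolarization so channel activation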
# TRPC4 spec 2: second check of whether TRPC6 inhibitors also affect mouse TRPC4; inhibition, % at 10 µM; 920 compounds, 42% hits; HEK293 TRPC4/MOR, membrane potential dye fluorescence; channel activated by saturating DAMGO dose; shares compounds with TRPC6 inh; AID 2776;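 active means compounds whose fluorescence signal differed from control wells by over 3 SD, either direction, in both duplicate plates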
# TRPC4 spec: mouse TRPC4 modulation by TRPC6 hits, confirmation, selectivity assay for TRPC6 inhibitor project, cell-based, HEK293 TRPC4/mu-opioid, membrane potential dye; shares compounds with TRPC6 inh; membrane potential fluorescence; activity change, negative = inhibition, % at 10 µM; 920 compounds, 61% hits; AID 2777, 2010;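 active means rise or fall in signal beyond 3 SD of buffer-only wells in both replicate plates, either sign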;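 further: integrated kinetic ratio of fluorescence range over baseline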
# HEK293 MPD ctr 2-1: nonspecific membrane potential effects, parental HEK293, confirmation, counter-screen for TRPC6 inhibitor project, cell-based, second counter screen. shares compounds with TRPC6 inh. parental HEK293 membrane potential dye fluorescence; maximal acetylcholine challenge after compound addition. signal change vs control, % at 10 µM. 920 compounds, 31% hits;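 active means membrane potential signal moving either way by over 3 SD of the maximum-effect control, in both duplicate plates, meaning non-specific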
# HEK293 MPD ctr-1: membrane potential modulation in parental HEK293, confirmation, counter-screen for TRPC6 inhibitor project, cell-based; AID 2780, 2010; membrane potential signal change, % at 10 µM; shares compounds with TRPC6 inh; 920 compounds, 60% hits; parental HEK293 membrane potential dye fluorescence;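 active means membrane potential signal shifting up or down by more than 3 SD of buffer-only wells, on both duplicate plates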
# HEK293 MPD ctr-2: parental HEK293 membrane potential modulation, confirmation, counter-screen for TRPC6 modulator project, cell-based; shares compounds with TRPC6 inh; membrane potential dye fluorescence; membrane potential signal change, % at 10 µM; 2,400 compounds, 51% hits; AID 488924, 2010;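 active means membrane potential signal moves up or down beyond 5 SD from buffer-only wells, on both duplicate plates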
# HEK293 MPD ctr 2-2: second counter-screen for TRPC6 modulators: effect in parental HEK293 cells | shares compounds with TRPC6 inh | 2,400 compounds, 14% hits | membrane potential dye fluorescence; after compound, maximal acetylcholine stimulation | inhibition, % at 10 µM;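 active means membrane potential signal drops by more than 5 SD from the mean control signal, in both duplicate plates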;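 further: plate controls were acetylcholine ECmax control wells for no effect and buffer only wells for full effect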
# TRPC4 ctr mod: TRPC4 modulation by TRPC6 hit compounds, confirmation, selectivity assay for TRPC6 modulator project, cell-based, HEK293 TRPC4/mu-opioid, membrane potential dye, mouse. shares compounds with TRPC6 inh. membrane potential fluorescence. percent change from control (negative = decrease, positive = increase), % at 10 µM. 2,400 compounds, 69% hits. AID 488927, 2010;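 active means membrane potential signal moved up or down beyond 5 SD of buffer control wells, in both duplicate plates, actives on both sides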;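 further: plate controls were assay buffer wells for no effect and DAMGO maximal-effect wells for full effect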
# TRPC4/MOR inh 2: second selectivity test of TRPC6 modulators against mouse TRPC4. shares compounds with TRPC6 inh. HEK293 TRPC4/mu-opioid, membrane potential dye fluorescence; stimulated with maximal-effect DAMGO. inhibition, % at 10 µM. 2,400 compounds, 55% hits;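 active means drop in membrane potential signal beyond 5 SD of the control wells in both duplicate plates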;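 further: TRPC4 counter screen for TRPC6 hits run under conditions tuned for TRPC6 not TRPC4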
# TRPC6 inh conf: mouse TRPC6 channel inhibitors, confirmation, HEK293 cells, membrane potential dye, duplicate; 3,300 compounds, 43% hits; AID 488960, 2010; shares compounds with TRPC6 inh; inhibition, % at 10 µM; ACh-evoked depolarization;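 active means fluorescence ratio falls more than 5 SD below the full-stimulation control mean, in both duplicate runs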;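 further: integrated fluorescence ratio of peak minus minimum over baseline after agonist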
# TRPC6 act conf: mouse TRPC6 channel activators, confirmation, HEK293 cells, membrane potential dye, duplicate; 2,800 compounds, 11% hits; activation, % at 10 µM; shares compounds with TRPC6 inh; HEK293-TRPC6 membrane potential dye fluorescence, FDSS; AID 488961, 2010;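 active means ratio signal rise beyond 5 SD above unstimulated control wells' mean, seen in both duplicate runs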;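 further: plate controls were buffer EC0 wells for no effect and acetylcholine ECmax response for full effect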
# * marks the source's active call; other numbers are inactive results; i = inactive; . = no result shown. An excerpt weighted towards active compounds, which were near 2.3% of everything screened.
SMILES,TRPC6 inh,TRPC4 inh,TRPC4 potent,TRPC4 agonist,TRPC6 activator,HEK293 MPD ctr-2,HEK293 MPD ctr 2-2,TRPC4 ctr mod,TRPC4/MOR inh 2,TRPC6 inh conf,TRPC6 act conf,others
O=C(NNS(=O)(=O)c1ccc(F)cc1)C1CCN(Cc2cccc(F)c2)CC1,-5*,i,i,i,i,i,i,i,i,i,i,
c1ccc(C2Nc3cccc4cccc(c34)N2)cc1,i,i,i,i,i,.,.,.,.,.,.,
Cc1nc2ccc(NC(=O)c3ccc(Cl)c(S(=O)(=O)N(C)c4ccccc4)c3)cc2s1,-5.1*,i,i,i,i,i,i,-26%*,i,i,i,
COc1ccc(NS(=O)(=O)c2cccc(C(=O)Nc3cccc(C(=O)O)c3)c2)cc1,i,i,i,i,i,.,.,.,.,.,.,
Cc1nc(SCC(=O)N2CCC(Cc3ccccc3)CC2)[nH]c(=O)c1C,i,i,i,i,i,.,.,.,.,.,.,
CC(=O)NN1C(=O)/C(=C\c2ccccc2)SC1=S,i,i,i,i,i,.,.,.,.,.,.,
CCOC(=O)c1c(NC(=O)c2cccc(N3C(=O)CCC3=O)c2)sc2c1CCN(CC)C2,-6.3*,i,i,i,i,i,i,i,28%*,i,i,
CC(C)c1nc(N2CCOCC2)c(C#N)c2c1CCCC2,-5.5*,i,i,i,i,i,i,18%*,i,i,.,
